Screening results: PubChem BioAssay, several laboratories
Only some compounds are listed: those with a hit (about 1.8% of all), similar ones and a draw of the others.
APJ agonist: APJ receptor agonism; AID 2520; hit rate 0.11% among 330,000; P35414; CHO-K1 APJ PathHunter beta-arrestin, luminescence; 0% DMSO wells, 100% apelin; activation, % at 20 µM;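 active = activation more than six SD over the plate average, tested at 20 µM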;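 also: 0% = DMSO alone and 100% = apelin-13 at 10 nM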
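Assay system: engineered CHO-K1 APJ arrestin reporter cells; Amount: 1000 CHO-K1 reporter cells seeded per well; Dosing: one dose, 20 µM compound, 1% DMSO; Times: compound stimulation 90 min at 25 °C, detection 60 min; Measured by: luminescent beta-gal fragment complementation, chemiluminescent substrate; Read-out: APJ–arrestin association signal; Controls: DMSO vs Apelin-13 10 nM.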
Beta2AR agonist: activates human beta-2 adrenergic receptor causing internalization; Am2.2-beta2AR cells, FAP receptor internalization, flow cytometry; hit rate 0.43% among 340,000; P07550; response, % (no concentration beside the values); AID 504454;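 active = response above a set limit, near 3 SD of response in nonfluorescent compounds, cut at about 42% in these data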
Target sequence (P07550 whole entry, looked up): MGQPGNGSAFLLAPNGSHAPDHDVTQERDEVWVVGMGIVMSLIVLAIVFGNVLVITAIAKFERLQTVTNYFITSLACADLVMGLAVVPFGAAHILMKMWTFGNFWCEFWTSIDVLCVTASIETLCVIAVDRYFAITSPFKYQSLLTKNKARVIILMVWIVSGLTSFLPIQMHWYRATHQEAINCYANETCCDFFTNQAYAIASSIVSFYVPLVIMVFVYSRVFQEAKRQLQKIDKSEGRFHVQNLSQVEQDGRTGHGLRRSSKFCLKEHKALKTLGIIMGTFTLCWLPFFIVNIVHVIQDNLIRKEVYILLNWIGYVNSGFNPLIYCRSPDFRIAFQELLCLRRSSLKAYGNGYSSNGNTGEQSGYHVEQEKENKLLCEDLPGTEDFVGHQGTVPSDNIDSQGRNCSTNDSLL
EBI2 block: blocks human EBI2 receptor beta-arrestin signaling; P32249; EBI2 beta-arrestin recruitment, luminescence, 7a,25-OHC stimulated; inhibition, % at 5 µM; hit rate 0.81% among 360,000; AID 651636; in the data active = inhibition above about 38%;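 also: enzyme fragment complementation signal reports receptor beta-arrestin coupling in cells; 0% = agonist plus DMSO wells and 100% = wells without agonist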
CXCR6 inh: CXCR6 (human) receptor inhibition. inhibition, % at 20 µM. AID 602244. hit rate 0.36% among 360,000. O00574. CHO-K1 PathHunter CXCR6 beta-arrestin, luminescence; in the data active = inhibition above about 34%, passing the limit was not always enough;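 also: antagonist mode with CXCL16 agonist at 10 nM final; 0% = 10 nM CXCL16 with DMSO and 100% = unstimulated wells without agonist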
APJ antagonist: APJ receptor antagonism | CHO-K1 APJ beta-arrestin complementation, luminescence | inhibition, % at 20 µM | hit rate 0.32% among 330,000;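 active = inhibition above about 40% at 20 µM, limit read from the data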;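 also: cells challenged with 10 nM apelin-13 agonist together with compound; plate controls were apelin-13 plus DMSO wells for no effect and DMSO wells lacking apelin-13 for full effect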
CCR6 antag: CCR6 (human) receptor antagonism; P51684; CHO-K1 CCR6 PathHunter beta-arrestin, luminescence, CCL20-stimulated; inhibition, % at 20 µM; hit rate 0.49% among 340,000;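 active = compounds whose inhibition of the agonist-driven luminescence signal at 20 µM reaches about 50%, limit read from the data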;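 also: cells stimulated with CCL20 at 14 nM final; plate controls were DMSO with CCL20 for no effect and DMSO without agonist for full effect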
APJ ag confirm: confirmation of human APJ apelin receptor agonists. shares compounds with APJ agonist. CHO-K1 APJ PathHunter beta-arrestin, luminescence. hit rate 10% among 310. activation, % at 20 µM;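 active = activation above 40%, taking the highest of four retests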;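 also: plate controls were DMSO wells for no effect and apelin-13 at 10 nM for full effect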
* marks the source's active call; other numbers are inactive results; x = not tested or not shown; ! = not active in a repeat.

SMILES | APJ agonist | Beta2AR agonist | EBI2 block | CXCR6 inh | APJ antagonist | CCR6 antag | others
CCOc1ccc2nc(N=Nc3c(O)[nH]c(=O)[nH]c3=O)sc2c1 | -9 | -2 | -8 | 18 | 34 | 35
NC(N)=N/N=C/c1cn(-c2ccccc2)nc1-c1cccs1 | 11* | 22 | -16 | -18 | -40 | 3
CN1Cc2c(c(C#N)c(N)n(C)c2=S)CC1(C)C | -1 | -3 | -6 | 0 | 8 | -2
C[N+](C)(N)CCOC(=O)C(O)(c1ccccc1)C1CCCCC1 (stereo not drawn) | 0 | 98* | -5 | 6 | -5 | 6
Cc1c(N=Cc2c(O)n(CCc3ccccc3)c(=O)[nH]c2=O)c(=O)n(-c2ccccc2)n1C | -1 | 1 | -8 | 8 | -16 | -18
CCN1C(=O)/C(=C/c2ccc(N(CC)CC)cc2OC)C(=O)NC1=S | -3 | -119 | 19 | 32 | 18 | 15
CCn1nc(/C=C/c2ccccc2)nc2c(=O)n(C)c(=O)nc1-2 | 0 | 68* | 24 | -2 | -70 | 27
CN(C)c1ccc(/C=C/c2cc[n+](C)c3ccccc23)cc1 | x | -38 | 4 | 36 | x | 54*!
Cc1cc(O)c2c(c1)C(=O)C13C(=C2O)C(=O)[C@H]2[C@@H](O)[C@@H]1[C@H]1[C@H](O)[C@@H]3C(=O)C3=C(O)c4c(O)cc(C)cc4C(=O)C312 (stereo partly drawn) | -4 | -2 | -14 | 2 | -20 | -2
Brc1ccc(C2N3CCCN23)cc1 (stereo not drawn) | 1 | -3 | -11 | 2 | 11 | 1
O=C1NC(=S)NC(=O)C1=Cc1cccn1-c1ccc(O)cc1 | x | 71* | -8 | 7 | x | 23
O=[N+]([O-])c1cc(S(=O)(=O)c2ccc(O)c([N+](=O)[O-])c2)ccc1O | -3 | 21 | -9 | 12 | 2 | 10
CC(=O)OC1(C)CC(C)C(=O)C(C(O)CC2CC(=O)NC(=O)C2)C1 (stereo not drawn) | x | 68* | 9 | 7 | x | 0
COc1ccc(C(=O)OC2C[C@H]3CC[C@@H](C2)N3O)cc1OC (stereo partly drawn) | 2 | 62* | -9 | 2 | -5 | -3
COc1cc(/C=C(/C)[N+](=O)[O-])ccc1OCc1ccccc1Cl | 5 | 48* | 72* | 50* | 28 | 61*
O=C(CCN1CC1)OCCOC(=O)CCN1CC1 | x | 55* | -7 | 7 | x | 4
O=[N+]([O-])/C=C/c1c(Cl)cccc1Cl | x | 27 | -24 | 100* | x | 105*
O=C(c1cc2c(s1)-c1ccccc1OC2)N1CCC2(CC1)OCCO2 | -5 | -10 | 88* | 0 | -6 | 8
Cc1nc2cc(F)ccc2n1C1CCN(Cc2nnnn2CCc2ccccc2)CC1 | -6 | -3 | 17 | 2 | 10 | -7
O=C1C2CC(CN3CCCCC23)C2CCCCN12 (stereo not drawn) | x | x | -2 | 7 | x | x
O=C1NC(=O)N(Cc2ccccc2)C(=O)/C1=C/C=C/c1ccco1 | 1 | 76* | -10 | 6 | -16 | 22
CN1C[C@H](CO)C=C2c3cccc4[nH]cc(c34)C[C@H]21 | 17* | 6 | -5 | -8 | -127 | 3 | APJ ag confirm=-4
C=Cn1ccnc1P(O)(=S)c1nc(C)c(CCOC(C)=O)s1 (stereo not drawn) | -4 | -1 | 5 | 0 | 4 | 4
C/C1=C\[C@@H](C)C/C=C/[C@H]2[C@@H]3O[C@]3(C)[C@@H](C)[C@H]3[C@H](Cc4c[nH]c5ccccc45)NC(=O)[C@]32C(=O)/C=C/C(=O)[C@@H]1O | -1 | 72* | -44 | -1 | 9 | 43
CC(C)[C@H]1C(=O)N2CCC[C@H]2[C@]2(O)O[C@](NC(=O)[C@@H]3C=C4c5cccc6[nH]cc(c56)C[C@H]4N(C)C3)(C(C)C)C(=O)N12 | 16 | -19 | 5 | -5 | 6 | 5
SMILES | APJ agonist | Beta2AR agonist | EBI2 block | CXCR6 inh | APJ antagonist | CCR6 antag | others
CC(=O)O[C@H]1CC[C@@]2(C)[C@H](C1)C(=O)C[C@H]1[C@@H]3CC[C@@H]4[C@@H](CN5C[C@@H](C)CC[C@H]5[C@@]4(C)O)[C@@H]3C[C@@H]12 | -2 | -3 | 0 | -3 | 21 | 6
Cn1cc(C(O)CN2CCCCC2)c2ccccc21 (stereo not drawn) | -2 | -7 | -3 | 4 | 10 | -2
N#Cc1ccc(OCC(=O)N2CCN(Cc3ccc4c(c3)OCO4)CC2)cc1 | -2 | -1 | 35 | -2 | -3 | 20
CCCCCCC(Cl)(Cn1ccnc1)c1ccccc1 (stereo not drawn) | 1 | 6 | -6 | 0 | -18 | 10
FC(F)(F)c1ccccc1CNCCc1c[nH]c2ccccc12 | -3 | -3 | -5 | -4 | 10 | -3
CN1C2CCC1CC(OC(=O)c1cccc(O)c1)C2 (stereo not drawn) | x | -1 | -7 | -10 | x | -4
O=C1NC(=O)N(Cc2ccco2)C(=O)/C1=C/c1ccc(-c2cccc([N+](=O)[O-])c2)o1 | -4 | 34 | 24 | 35 | 24 | 65*
COc1ccc(CN2C(=O)NC(=O)/C(=C\c3ccco3)C2=O)cc1 | 18* | 26 | 0 | -16 | 5 | 15 | APJ ag confirm=13
O=c1c2ccccc2nc(-c2cccs2)n1-c1ccccc1 | -3 | -5 | -2 | 7 | 1 | 8
CCn1nc(-c2cccs2)nc2c(=O)n(C)c(=O)nc1-2 | x | 102* | 26 | 13 | x | 100*
C[C@@H]1CCC2[C@@H](C)C(=O)O[C@@H]3OC4(C)CCC1[C@@]23OO4 (stereo partly drawn) | 8 | x | x | x | -38 | -15
C=C(C=O)CC1CC(O)[C@]2(C)OC3CC4OC5C[C@]6(C)O[C@]7(C)CCC8OC9C[C@]%10(C)OC%11C(C)=CC(=O)OC%11CC%10OC9C[C@@H](C)C8OC7CC6O[C@]5(C)CC5OC5C4OC3CC2O1 (stereo partly drawn) | -4 | 107* | 32 | 28 | 28 | 46
